In ChEMBL document CHEMBL1134307, “trans-4-[4-(Methoxyphenyl)cyclohexyl]-1-arylpiperazines: a new class of potent and selective 5-HT(1A) receptor ligands as conformationally constrained analogues of 4-[3-(5-methoxy-1,2,3,4-tetrahydronaphthalen-1-yl)propyl]-1-arylpiperazines” (J Med Chem, 2001):

Legend:
[1] = target: T1, 5-hydroxytryptamine receptor 1A (Homo sapiens, UniProt P08908); test: Binding affinity on human cloned 5-hydroxytryptamine 1A receptor transfected in human cell lines(He La)
T1 sequence (P08908 whole entry): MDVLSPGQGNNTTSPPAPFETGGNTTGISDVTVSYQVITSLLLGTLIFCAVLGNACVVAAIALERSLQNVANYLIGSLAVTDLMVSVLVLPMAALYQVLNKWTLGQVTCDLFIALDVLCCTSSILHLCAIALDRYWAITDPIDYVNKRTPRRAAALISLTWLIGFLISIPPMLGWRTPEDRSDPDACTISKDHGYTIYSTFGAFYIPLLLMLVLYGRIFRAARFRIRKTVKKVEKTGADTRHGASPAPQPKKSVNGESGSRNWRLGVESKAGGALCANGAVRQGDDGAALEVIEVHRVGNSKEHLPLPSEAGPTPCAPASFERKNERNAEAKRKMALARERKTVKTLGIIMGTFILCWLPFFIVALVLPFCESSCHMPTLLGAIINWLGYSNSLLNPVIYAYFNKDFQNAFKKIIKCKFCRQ
How it was run: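 HeLa cells stably expressing human 5-HT1A (genomic clone G-21), grown in DMEM with 10% FCS. […] Nonspecific binding with 10 µM 5-HT. Filtration through PEI-pretreated filters.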

[2] = target: T2, Alpha-1B adrenergic receptor (Homo sapiens, UniProt P35368); test: Binding affinity was determined on human cloned alpha-1B adrenergic receptor
T2 sequence (P35368 whole entry): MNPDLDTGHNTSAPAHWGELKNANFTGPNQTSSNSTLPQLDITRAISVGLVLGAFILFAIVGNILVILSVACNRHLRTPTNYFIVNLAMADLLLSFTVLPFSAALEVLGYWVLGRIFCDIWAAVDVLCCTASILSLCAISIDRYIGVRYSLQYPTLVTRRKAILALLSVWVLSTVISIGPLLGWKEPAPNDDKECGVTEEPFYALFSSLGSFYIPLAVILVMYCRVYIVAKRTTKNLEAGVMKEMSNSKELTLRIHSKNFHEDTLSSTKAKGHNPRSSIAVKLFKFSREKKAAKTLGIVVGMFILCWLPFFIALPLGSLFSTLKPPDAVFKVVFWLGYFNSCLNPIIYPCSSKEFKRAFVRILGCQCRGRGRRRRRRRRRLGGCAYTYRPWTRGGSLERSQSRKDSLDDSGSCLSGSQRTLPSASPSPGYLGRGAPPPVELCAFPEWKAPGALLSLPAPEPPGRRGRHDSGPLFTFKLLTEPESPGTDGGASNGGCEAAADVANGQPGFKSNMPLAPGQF
How it was run: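 Membranes from CHO cells stably expressing each human α1-adrenoceptor subtype, incubated in 50 mM Tris pH 7.4 with 0.2 nM [3H]prazosin and competing drugs (1 pM–10 µM), 30 min at 25 °C. Nonspecific binding with 10 µM phentolamine. Stopped with ice-cold Tris and filtration through 0.2% PEI-pretreated filters.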

D(2) dopamine receptor = D(2) dopamine receptor (Rattus norvegicus, UniProt P61169); test: Binding affinity towards dopamine receptor D2 in rat striatal membranes; type: cell membranes, Striatum, Membrane
[3] = target: T3, Adrenergic receptor alpha-1 (Rattus norvegicus, UniProt P15823+P23944+P43140); test: Binding affinity towards alpha-1 adrenergic receptor in rat cortical membranes; type: cell membranes
T3 sequence (P15823 whole entry): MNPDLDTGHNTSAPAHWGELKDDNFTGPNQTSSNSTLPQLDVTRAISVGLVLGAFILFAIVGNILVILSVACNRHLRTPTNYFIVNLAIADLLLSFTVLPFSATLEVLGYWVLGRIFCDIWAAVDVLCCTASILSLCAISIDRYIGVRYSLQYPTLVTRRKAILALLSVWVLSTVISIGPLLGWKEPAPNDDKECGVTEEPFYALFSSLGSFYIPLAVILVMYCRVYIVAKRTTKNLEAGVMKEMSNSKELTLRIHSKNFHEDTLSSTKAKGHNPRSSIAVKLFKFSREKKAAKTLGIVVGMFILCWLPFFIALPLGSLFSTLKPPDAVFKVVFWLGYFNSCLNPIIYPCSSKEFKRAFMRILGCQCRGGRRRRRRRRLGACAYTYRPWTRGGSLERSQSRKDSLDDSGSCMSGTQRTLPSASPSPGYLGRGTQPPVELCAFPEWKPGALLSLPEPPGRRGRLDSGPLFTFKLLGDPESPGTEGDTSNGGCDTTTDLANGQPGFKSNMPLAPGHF
T3 sequence (P23944 whole entry): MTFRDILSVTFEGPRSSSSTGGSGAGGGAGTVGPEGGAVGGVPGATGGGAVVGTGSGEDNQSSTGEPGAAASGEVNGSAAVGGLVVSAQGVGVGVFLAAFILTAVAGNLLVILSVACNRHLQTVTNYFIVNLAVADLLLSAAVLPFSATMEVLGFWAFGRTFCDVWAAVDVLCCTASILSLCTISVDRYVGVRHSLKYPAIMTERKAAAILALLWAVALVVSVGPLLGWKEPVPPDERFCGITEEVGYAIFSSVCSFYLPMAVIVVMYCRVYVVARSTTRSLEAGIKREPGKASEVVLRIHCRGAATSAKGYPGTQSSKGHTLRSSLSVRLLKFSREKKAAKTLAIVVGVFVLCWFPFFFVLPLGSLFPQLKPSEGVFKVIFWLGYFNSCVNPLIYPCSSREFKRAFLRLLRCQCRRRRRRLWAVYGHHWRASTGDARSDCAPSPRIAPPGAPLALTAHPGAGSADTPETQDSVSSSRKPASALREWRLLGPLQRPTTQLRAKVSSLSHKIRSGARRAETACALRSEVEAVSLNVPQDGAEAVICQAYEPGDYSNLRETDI
T3 sequence (P43140 whole entry): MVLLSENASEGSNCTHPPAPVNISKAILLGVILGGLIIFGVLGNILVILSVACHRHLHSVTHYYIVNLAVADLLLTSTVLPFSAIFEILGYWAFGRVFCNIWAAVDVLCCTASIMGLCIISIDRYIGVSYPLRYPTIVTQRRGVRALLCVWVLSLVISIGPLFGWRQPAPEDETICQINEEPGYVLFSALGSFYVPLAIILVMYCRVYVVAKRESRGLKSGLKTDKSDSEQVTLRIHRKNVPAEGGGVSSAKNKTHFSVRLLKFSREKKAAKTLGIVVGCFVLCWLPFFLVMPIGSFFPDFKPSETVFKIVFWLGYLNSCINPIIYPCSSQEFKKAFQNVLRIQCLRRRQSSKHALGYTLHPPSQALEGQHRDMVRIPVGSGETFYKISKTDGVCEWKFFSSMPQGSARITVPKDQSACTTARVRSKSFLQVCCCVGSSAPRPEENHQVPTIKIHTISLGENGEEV

[4] = Selectivity expressed as a ratio of affinity against Alpha 1d-Adrenoceptor to that of 5-HT1A receptor

Sequence of D(2) dopamine receptor (P61169 whole entry): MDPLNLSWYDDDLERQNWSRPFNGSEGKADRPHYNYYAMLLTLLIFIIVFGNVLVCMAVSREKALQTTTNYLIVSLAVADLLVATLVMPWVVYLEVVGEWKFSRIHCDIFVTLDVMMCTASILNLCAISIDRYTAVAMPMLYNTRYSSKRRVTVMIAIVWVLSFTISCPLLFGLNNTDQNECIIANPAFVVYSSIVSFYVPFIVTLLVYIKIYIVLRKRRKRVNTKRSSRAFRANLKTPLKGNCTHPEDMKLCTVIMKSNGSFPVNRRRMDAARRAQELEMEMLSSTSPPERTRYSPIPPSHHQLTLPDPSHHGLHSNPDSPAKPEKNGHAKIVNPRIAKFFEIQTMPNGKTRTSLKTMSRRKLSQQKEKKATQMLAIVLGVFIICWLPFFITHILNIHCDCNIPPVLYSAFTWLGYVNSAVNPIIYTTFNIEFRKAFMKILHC

Row | SMILES | Ki [1] [nM] | Ki [2] [nM] | Ki (D(2) dopamine receptor) [nM] | Ki [3] [nM] | Selectivity [4]
1 | COc1cccc(C2CCC(NCCOc3ccccn3)CC2)c1 (stereo in doubt) | 3.77 | 332 | 586 | > 850 | 
2 | COc1cccc2c(CCCN3CCN(c4ccccn4)CC3)cccc12 | 3 | 4.21 | 450 | 833 | 4
3 | COc1cccc2c1CCCC2CCCNCCOc1ccccn1 (stereo unspecified) | 0.23 | 26.4 | > 850 | 83 | 55
4 | COc1cccc(C2CCC(N3CCN(c4ccccn4)CC3)CC2)c1 (trans isomer) | 0.2 | 53.1 | 2190 | 767 | 
5 | COc1cccc(C2CCC(N3CCN(c4ccccc4OC)CC3)CC2)c1 (stereo in doubt; trans) | 0.21 | 43.3 | 60 | 312 | 
6 | COc1cccc2c(CCCNCCOc3ccccn3)cccc12 | 0.86 | 270 | 378 | 1300 | 97
7 | COc1cccc2c1CCCC2CCCN1CCN(c2ccccn2)CC1 (stereo unspecified) |  | 7.88 | 117 | 55 | 74
